From PubChem BioAssay AID652255 (Vanderbilt Specialized Chemistry Center, 2013)
Calls of active or inactive are those of the source. The rule behind the calls is not given here.

Target: Proteinase-activated receptor 1 (Homo sapiens) (UniProt P25116)
Experiment: PAR1 antagonism in human platelets, dose response, selectivity assay for PAR4 antagonist project, cell-based, CRC, P-selectin flow cytometry (AID 652255)
Conditions: Washed human platelets, PAR1-AP P-selectin flow cytometry
Method in brief: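 Material – washed platelets labelled with antibody · Dosing – antagonist exposure with 0.5% DMSO final · Schedule – 5 min label, 5 min compound, 10 min agonist · Benchmarks – vehicle (DMSO) control · Signal – flow cytometry fluorescence intensity, 100,000 platelet-gated events, paraformaldehyde-fixed · Probe or stimulus – PAR1 activating peptide (PAR1-AP) as agonist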

Proteinase-activated receptor 1 (Homo sapiens), sequence (P25116 whole entry, looked up): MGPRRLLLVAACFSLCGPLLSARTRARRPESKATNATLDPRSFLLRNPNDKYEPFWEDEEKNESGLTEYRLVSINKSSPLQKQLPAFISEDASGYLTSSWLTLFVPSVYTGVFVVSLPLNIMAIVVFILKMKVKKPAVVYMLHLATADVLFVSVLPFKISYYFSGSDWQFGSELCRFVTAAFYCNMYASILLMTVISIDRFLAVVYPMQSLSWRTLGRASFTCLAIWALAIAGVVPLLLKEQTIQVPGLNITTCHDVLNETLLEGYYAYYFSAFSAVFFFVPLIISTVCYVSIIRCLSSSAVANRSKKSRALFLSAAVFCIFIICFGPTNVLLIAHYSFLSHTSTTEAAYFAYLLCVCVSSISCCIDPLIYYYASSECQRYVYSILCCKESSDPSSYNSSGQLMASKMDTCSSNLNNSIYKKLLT

Row | max inhibition (stronger effect = higher value) [%] | IC50 | Structure (SMILES)
1 | 57.1 |  | COc1ccc(COc2ccc(C(=O)NCCC(C)(C)C)cc2)cc1
2 |  | inactive | CCCOCc1c(-c2ccccc2)c2cc([N+](=O)[O-])ccc2n1C
